# HSP90 inh = HSP90 inhibitors, primary screen, cell lysate, luminescence; Heat shock protein HSP 90 (rabbit reticulocyte lysate; luciferase refolding); Rabbit reticulocyte lysate, luciferase refolding luminescence, 3 h; 290,000 compounds, 0.91% hits; inhibition, % at 5.6 µM;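 active = inhibition above the screen-wide mean plus 3 SD, computed separately per campaign, cut at about 16% in these data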;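 note: inhibitors lower the luminescence because luciferase stays unfolded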
# SENP8 block-1 = SENP8 protease inhibitors, primary screen, biochemical, luminescence; Sentrin-specific protease 8 (Homo sapiens), Q96LD8; purified SENP8, Z-RLRGG-aminoluciferin cleavage; inhibition, % at 10 µM; 330,000 compounds, 1.2% hits; in the data active = inhibition above about 50%
# Target sequence (Q96LD8 whole entry, looked up): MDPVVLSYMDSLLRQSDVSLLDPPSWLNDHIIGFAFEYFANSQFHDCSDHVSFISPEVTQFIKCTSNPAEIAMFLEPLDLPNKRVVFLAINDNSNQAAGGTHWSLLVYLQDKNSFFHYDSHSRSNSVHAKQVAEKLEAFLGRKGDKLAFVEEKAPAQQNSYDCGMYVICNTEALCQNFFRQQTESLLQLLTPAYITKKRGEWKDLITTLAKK
# SENP7 block = SENP7 protease inhibitors, primary screen, biochemical, luminescence, uHTS | Sentrin-specific protease 7 (Homo sapiens), Q9BQF6 | recombinant SENP7, Z-RLRGG-aminoluciferin luminescence, 40 min | inhibition, % at 5 µM | 330,000 compounds, 1.5% hits | AID 434973, 2010;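 active = inhibition above about 50% at the single test dose, limit read from the data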
# SENP6 block = SENP6 protease inhibitors, primary screen, biochemical, luminescence, uHTS; Sentrin-specific protease 6 (Homo sapiens), Q9GZR1; Recombinant SENP6 catalytic domain, aminoluciferin luminescence; inhibition, % at 10 µM; 330,000 compounds, 1.8% hits; AID 2599, 2010;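 active = inhibition above about 50% at the single tested dose, limit read from the data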
# SENP8 block-2 = human SENP8 protease inhibitors, primary screen, biochemical, fluorescence, Nedd8 protein substrate, uHTS; 360,000 compounds, 0.64% hits; inhibition, % at 20 µM; AID 602440, 2012; recombinant SENP8; Sentrin-specific protease 8 (Homo sapiens), Q96LD8; in the data active = inhibition mostly above about 40%, no sharp cut-off; inactive = mostly below about 27%
# SENP1 inh = human SENP1 catalytic domain inhibitors, primary screen, biochemical, FRET, uHTS; recombinant SENP1 catalytic domain, CyPet-SUMO1-YPet FRET cleavage; inhibition, % at 10 µM; AID 624204, 2012; 360,000 compounds, 0.21% hits;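 active = inhibition at least 30% at 10 µM, raw YFP signal under a set limit, fluorescence ratio 0.5 to 1.5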
# Target sequence (Q9P0U3 419-644 limits assumed): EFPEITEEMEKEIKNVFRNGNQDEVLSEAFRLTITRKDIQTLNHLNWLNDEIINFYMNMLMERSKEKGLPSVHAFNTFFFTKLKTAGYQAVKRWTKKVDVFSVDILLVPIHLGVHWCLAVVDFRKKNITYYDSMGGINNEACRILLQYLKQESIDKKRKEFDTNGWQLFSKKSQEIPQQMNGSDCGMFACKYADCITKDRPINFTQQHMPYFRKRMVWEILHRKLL
#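 Controls: no-enzyme wells low, DMSO-plus-enzyme wells high control. Test system: human recombinant His6-tagged SENP1 catalytic domain enzyme. Reagent: SFCypet-SUMO1-SFYpet FRET protein substrate, 25 nM final. Doses: one dose per compound, 10 µM, 0.5% DMSO. Detection: FRET, CFP and YFP emission. Timing: 50 min reaction at room temperature.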
# SENP8 conf = SENP8 protease inhibitors, retest, confirmation, biochemical, luminescence, single concentration. Recombinant SENP8, Z-RLRGG-aminoluciferin luminescence, 60 min. inhibition, % at 12.5 µM. shares compounds with SENP7 block. 6,200 compounds, 40% hits;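 active = mean inhibition across replicates above about 50%, limit read from the data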
# SENP6 conf = SENP6 protease inhibitors, confirmation, biochemical, luminescence, single concentration | shares compounds with SENP7 block | recombinant SENP6, Z-RLRGG-aminoluciferin luminescence | inhibition, % at 12.5 µM | 6,200 compounds, 58% hits
# SENP7 confirm = SENP7 protease inhibitors, retest, confirmation, biochemical, luminescence, single concentration; inhibition, % at 12.5 µM; AID 488917, 2010; shares compounds with SENP7 block; 6,200 compounds, 69% hits; recombinant SENP7, Z-RLRGG-aminoluciferin luminescence, 40 min
# Casp3 select = caspase-3 protease inhibitors, confirmation, selectivity assay for SENP inhibitor project, biochemical, single concentration; purified caspase-3, Z-DEVD-aminoluciferin luminescence, 60 min; shares compounds with SENP7 block; 6,200 compounds, 60% hits; inhibition, % at 12.5 µM;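 active = mean inhibition above about 50%, limit read from the data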
# Target sequence (P42574 28-227 limits assumed): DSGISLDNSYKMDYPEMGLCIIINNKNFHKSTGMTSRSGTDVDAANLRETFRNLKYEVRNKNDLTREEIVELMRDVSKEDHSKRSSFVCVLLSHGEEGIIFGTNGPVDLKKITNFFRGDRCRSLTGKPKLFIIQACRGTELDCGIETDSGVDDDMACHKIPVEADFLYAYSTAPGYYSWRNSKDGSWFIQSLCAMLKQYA
# SENP luc ctr = counter-screen for SENP inhibitors: luminescence interference; shares compounds with SENP7 block; Pre-incubated SENP8/Z-RLRGG-aminoluciferin, luciferase luminescence interference; inhibition, % at 12.5 µM; 6,200 compounds, 39% hits;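 active = mean inhibition above about 50% when retested at one dose, limit read from the data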
# A number is an active result; - = inactive; . = no result shown. The list is not random: actives were taken first. Their share in the collection is about 2.9%.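 Rule for the calls, unless noted: active = mean inhibition above about 50% in the one-dose retest (limit read from the data); inactive = the rest.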
SMILES,HSP90 inh,SENP8 block-1,SENP7 block,SENP6 block,SENP8 block-2,SENP1 inh,SENP8 conf,SENP6 conf,SENP7 confirm,Casp3 select,SENP luc ctr
CN(CC1COc2ccccc2O1)C(=O)CCNS(=O)(=O)c1ccc(F)c(Cl)c1 (stereo not drawn),.,.,.,.,-,-,.,.,.,.,.
O=C(Oc1ccc[nH]c1=O)C1CC1,.,.,.,.,-,-,.,.,.,.,.
C[C@@H](CO)NC(=O)c1ccc2c3n(nc2c1)-c1ccccc1CO3,.,-,-,57,-,-,65,66,92,91,70
O=C(O)COc1ccccc1/C=N/NC(=O)CSc1nc2ccccc2s1,-,-,-,-,-,-,.,.,.,.,.
Cc1nc(-c2ccc(Cl)cc2)sc1C(=O)O,-,85,77,81,-,-,95,95,101,88,93
Cc1cc(C)nc(NC(=O)/C=C/c2ccc(Cl)cc2Cl)c1,-,62,59,76,-,-,-,-,79,-,-
O=C(/C=C/c1ccc2c(c1)OCO2)c1ccc[nH]1,-,59,78,77,-,-,73,64,91,-,69
COc1ccc(CCC(=O)NCC23CC4CC(CC(C4)C2)C3)cc1,-,-,-,-,-,-,.,.,.,.,.
S=C1NC(c2ccccc2)=NCN1c1ccccc1,-,-,-,-,-,-,.,.,.,.,.
O=C(Nc1ccc2c(c1)CCC2)Nc1ccccc1Cl,-,91,94,95,-,-,-,93,72,81,-
O=C(O)c1ccc(COc2cccc(CO)c2)cc1,-,64,86,74,-,-,-,70,93,93,74
Cc1cc(OC(C)C(=O)NCC(O)c2ccccc2)c2c(C)cc(=O)oc2c1 (stereo not drawn),-,-,-,-,-,-,.,.,.,.,.
O=c1cc(-c2ccc(O)cc2)oc2c1ccc1ccccc12,.,-,-,-,-,-,.,.,.,.,.
Cc1ccc(C(=O)c2c(C)oc3c2C(=O)C(=O)c2ccccc2-3)cc1,-,-,51,-,106,-,-,57,-,-,-
c1ccc(Nc2nc(-c3cccs3)cs2)nc1,-,94,83,92,-,-,96,97,102,88,94
CC(C)(C)c1ccc(-c2nnc(SCC(=O)NC3CC3)o2)cc1,.,-,-,-,-,-,.,.,.,.,.
CC(C)CNc1ncnc2c1ncn2[C@H]1CN(Cc2ccco2)C[C@@H](CO)O1,.,.,.,.,-,-,.,.,.,.,.
COc1ccc(CC(=O)Nc2ccc(-c3cn4ccccc4n3)cc2)cc1,-,-,-,-,-,-,.,.,.,.,.
CN(C)c1ccc(/C=C/C(=O)c2ccc3c(c2)OCO3)cc1,.,88,88,91,-,-,95,94,101,83,66
Oc1ccc(-c2csc(Nc3ccccn3)n2)c(O)c1,-,-,-,71,-,-,53,68,89,-,82
CCOC(=O)c1ccc(S(=O)(=O)NNC(=O)c2ccc3c(c2)nc(C)n3CC)cc1,-,-,-,-,-,-,.,.,.,.,.
COc1ccccc1NC1=C(N2CCCCC2)C(=O)c2ccccc2C1=O,-,73,-,74,88,-,-,91,72,97,-
O=C(Nc1scc(-c2ccccc2)c1C(=O)O)c1ccccc1F,-,68,-,75,-,-,82,79,90,85,80
Cc1cc2nc(-c3ccccc3O)[nH]c2cc1C,.,.,.,.,-,-,.,.,.,.,.
COc1ccc(C(=S)N2CCN(c3ccccc3C)CC2)cc1,-,-,-,-,-,-,.,.,.,.,.
SMILES,HSP90 inh,SENP8 block-1,SENP7 block,SENP6 block,SENP8 block-2,SENP1 inh,SENP8 conf,SENP6 conf,SENP7 confirm,Casp3 select,SENP luc ctr
COc1ccccc1OCCCOc1ccc(/C=C2\SC(=O)NC2=O)cc1OC,-,-,-,61,-,-,-,-,-,-,-
Cc1cccc(C(=O)Nc2sc3c(c2C(=O)O)CCC3)c1,-,96,87,99,-,-,96,96,100,95,94
Cc1cc(=O)c2c(N(C)C)cccc2[nH]1,.,.,.,.,-,-,.,.,.,.,.
Cc1ccc(N=Cc2c(C)[nH]n(-c3nc4ccccc4[nH]3)c2=O)cc1,-,86,95,94,-,-,88,55,94,95,90
COC(=O)[C@@H](Cc1c[nH]c2ccccc12)NC(=O)c1ccc2c(c1)OCO2,-,53.2,64.6,59.2,-,-,-,-,83.1,67.0,67.9
COc1ccc(-n2nc(C(=O)NCC(=O)NCCCN3CCOCC3)c3ccccc3c2=O)cc1,-,-,-,-,-,-,.,.,.,.,.
O=C(Nc1ccc(Cl)cc1)Nc1ccc(S(=O)(=O)Nc2ncccn2)cc1,-,-,-,-,-,-,.,.,.,.,.
Cc1cccc(/C=C\c2nc3ccccc3c(=O)[nH]2)c1,-,80,99,89,-,-,55,-,54,74,-
Oc1[nH]c2ccccc2c1N=Nc1ccc(F)cc1,-,69,89,78,-,-,-,64,67,-,-
O=C(/C=C/c1ccccc1)c1ccc2c(c1)OCO2,-,76,93,82,-,-,-,51,-,-,90
CC1(Oc2cccc(F)c2)CCN(Cc2ccc3ccccc3c2)C1 (stereo not drawn),.,.,.,.,-,-,.,.,.,.,.
CCN(c1ccccc1)S(=O)(=O)c1ccc(C(=O)Nc2ccc(C)cn2)cc1,.,-,-,-,-,-,.,.,.,.,.
COCC(=O)Nc1ccc(OC)c(Cl)c1,-,-,-,-,-,-,.,.,.,.,.
